Bioassay records deposited in PubChem BioAssay by several laboratories.
NR2E3 ag-1 – agonists of human NR2E3 nuclear receptor | Q9Y5X4 | CHO-S Gal4-NCOR/VP16-NR2E3 two-hybrid, luciferase | inhibition of corepressor binding, % at 3.98 µM | hit rate 0.35% among 360,000;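 active means inhibition above the mean of all tested compounds plus 3 SD, cut at about 70% in these data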;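 further: higher means lower luciferase signal from less NR2E3 corepressor binding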
NR2E3 ag-2 – activates human photoreceptor nuclear receptor NR2E3; hit rate 0.12% among 320,000; Q9Y5X4; GST-NR2E3/biotin-RetCOR TR-FRET, 1536-well; AID 2300; inhibition of corepressor binding, % at 4.78 µM;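 active means percent inhibition above the cutoff of mean plus 3 SD of all tested compounds, set per screening campaign, cut at about 20% in these data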
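Test system: GST-NR2E3 and biotin-RetCOR proteins | Quantity: 1.35 nM GST-tagged NR2E3 final | Medium: Tris pH 7.5 | Also added: 7 nM biotin-RetCOR | Dosing: Compound at 4.8 µM, single dose | Timing: 5 h at 4 °C | Detection: Time-resolved FRET | Read-out basis: Percent inhibition | Benchmarks: Biotin wells as high control, 0.6% DMSO wells as low control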
DAX1 inh-1 – inhibitors of human orphan nuclear receptor DAX1 (NR0B1); P51843; HEK293 Gal4-DAX1 luciferase reporter, luminescence; inhibition, % at 6.75 µM; hit rate 0.99% among 340,000; AID 504766;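 active means inhibition above the mean over all tested compounds plus 3 SD, cut at about 4.2% in these data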;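 further: inhibition shows as a rise in luminescence from relieved DAX1 repression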
JMJD2C inh – blocks human GASC-1 demethylase activity; Q9H3R0; inhibition, % at 2.35 µM; GST-JMJD2C(1-420) H3K9me3 demethylation, DELFIA europium; hit rate 0.069% among 330,000; AID 2099;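 active means more than half of a compound's replicate wells show inhibition beyond 50%, single wells judged on their own value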;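 further: signal counts dimethyl H3K9 product captured on neutravidin plate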
Target sequence (Q9H3R0 1-420 limits assumed): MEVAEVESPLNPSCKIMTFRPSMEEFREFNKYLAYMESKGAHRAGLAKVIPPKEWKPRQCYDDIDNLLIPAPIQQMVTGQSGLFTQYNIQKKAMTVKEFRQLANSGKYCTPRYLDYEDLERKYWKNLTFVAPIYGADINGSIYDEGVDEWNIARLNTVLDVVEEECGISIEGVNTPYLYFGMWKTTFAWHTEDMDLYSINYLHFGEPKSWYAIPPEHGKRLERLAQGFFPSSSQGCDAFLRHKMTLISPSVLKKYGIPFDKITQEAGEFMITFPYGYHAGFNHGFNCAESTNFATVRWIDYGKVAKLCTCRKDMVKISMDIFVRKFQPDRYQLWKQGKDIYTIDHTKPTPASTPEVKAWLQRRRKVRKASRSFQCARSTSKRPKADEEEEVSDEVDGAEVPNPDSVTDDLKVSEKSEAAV
SMARCA2 activ – increases SMARCA2 function in MMTV reporter cells; MG213 cells, MMTV-luciferase reporter, dexamethasone, overnight; activation, % at 9.1 µM; hit rate 1% among 370,000; AID 652017; in the data active means activation above about 7.8%
DAX1 inh-2 – blocks DAX1 repression of SF-1 activated StAR promoter; HEK293T StAR-luciferase reporter, SF-1/DAX-1 repression relief; inhibition, % at 6.8 µM; hit rate 1.1% among 370,000; AID 652010;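 active means inhibition above the mean over all tested compounds plus 3 SD, cut at about 3.6% in these data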;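 further: higher inhibition means more luminescence from relief of DAX-1 repression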
Of the large screens only hits and unclear results are named; the others gave an inactive call. Most compounds without a hit are left out; they make up all but 3.2% or so of the library.

COc1ccc(-c2nc(SC(C)C(=O)NC3CC3)n[nH]2)cc1 (stereo not drawn)	DAX1 inh-1 4.5 (no result: NR2E3 ag-2, JMJD2C inh)
CCN(Cc1cn(Cc2ccccc2)nn1)S(=O)(=O)c1ccc(N2CCCC2)cc1Br	none (no result: NR2E3 ag-1, NR2E3 ag-2, DAX1 inh-1, JMJD2C inh)
O=C(O)C1(Nc2ccc(Cl)cc2)CCCC1	DAX1 inh-1 5.3 (no result: NR2E3 ag-2, JMJD2C inh)
COc1ccc(C2CC(c3ccc4ccccc4c3OC(C)=O)=NN2C(C)=O)cc1 (stereo not drawn)	DAX1 inh-1 5.4
COc1ccc2nc(C)cc(SCC(=O)Nc3c(C)cccc3C)c2c1	none
COc1ccc(Cn2ccc3ccc(-c4ccc5ccn(C(=O)C6CC6)c5c4)cc32)cc1	none (no result: NR2E3 ag-1, NR2E3 ag-2, DAX1 inh-1, JMJD2C inh)
C[C@H]1CCC[C@@H](O)CC(=O)c2c(O)cc(O)cc2CC(=O)O1	none (no result: NR2E3 ag-1, NR2E3 ag-2, DAX1 inh-1, JMJD2C inh)
COC(=O)/C(=C\Nc1ccccc1N)c1ncc(C(F)(F)F)cc1Cl	DAX1 inh-2 4.3
C=CCN(CC=C)CC(O)CN(c1cc([N+](=O)[O-])ccc1OC)S(=O)(=O)c1ccccc1 (stereo not drawn)	DAX1 inh-2 3.8
CC(=O)c1ccc(OCc2cc(C(=O)NC(C)c3cnn(C)c3)no2)cc1 (stereo not drawn)	none
N#Cc1cccc(NC(=O)OCCCN2CCC3(CCCCC3)C2=O)c1	none (no result: NR2E3 ag-1, NR2E3 ag-2, DAX1 inh-1, JMJD2C inh)
COc1ccc(NC(=O)CN(C)C(=O)Cc2ccc(S(=O)(=O)N3CCOCC3)s2)cc1	DAX1 inh-2 4.4
N#Cc1ccccc1NC(=O)CN1C(=O)NC2(CCCC2)C1=O	DAX1 inh-1 4.7
c1ccc(-c2noc(-c3ccncc3)n2)nc1	DAX1 inh-2 3.8
Cc1ccc(S(=O)(=O)Nc2ccc3ccccc3n2)cc1	none (no result: DAX1 inh-1)
CCOC(=O)N1CCN(C(=O)C[C@H]2C[C@@]3(C(=O)OC)C(=C[C@H](COCc4ccccc4)O[C@@H]3C)N(Cc3cccc4ccccc34)C2=O)CC1	none (no result: NR2E3 ag-1, NR2E3 ag-2, DAX1 inh-1, JMJD2C inh)
CCCCCCCCNS(=O)(=O)CC1NCc2cc(OC)ccc21 (stereo not drawn)	none (no result: NR2E3 ag-1, NR2E3 ag-2, DAX1 inh-1, JMJD2C inh)
COCCNS(=O)(=O)c1ccc(C2CNC(=O)C2)cc1 (stereo not drawn)	DAX1 inh-1 5.2
O=C(CN1C(=O)NC2(CCCCC2)C1=O)Nc1cccc(S(=O)(=O)N2CCCC2)c1	DAX1 inh-2 4.6
COC(=O)C1=C(C)N(C)C(=NCC2CC2)NC1CCc1ccccc1 (stereo not drawn)	none (no result: NR2E3 ag-1, NR2E3 ag-2, DAX1 inh-1, JMJD2C inh)
Fc1ccc(C2CC(c3ccco3)=Nc3ccccc3S2)cc1 (stereo not drawn)	DAX1 inh-1 7.0
CCc1ccccc1Nc1nc(-c2cccnc2)cs1	none
O=C(CN1CCN(Cc2ccc3c(c2)OCO3)CC1)Nc1ccc2c(c1)OCO2	none
Cc1cccc(C)c1NS(=O)(=O)c1cc2c3c(c1)CC(=O)N3CCC2	JMJD2C inh 54
CCCCOC(=O)c1ccc(N)cc1	none
COc1cc([C@H]2Oc3c(OC)cc(CCCO[C@@H]4O[C@H](CO)[C@@H](O)[C@H](O)[C@H]4O)cc3[C@@H]2CO)ccc1O	DAX1 inh-1 4.7
CCN(CC(=O)Nc1ccccc1-c1ccccc1)Cc1nc2ccccc2c(=O)[nH]1	none
Cc1ccc(Nc2ncc3c(n2)CC(C)(C)CC3=O)cc1	DAX1 inh-1 6.0
CCN(CC)S(=O)(=O)c1ccc(Nc2ccc(-c3ccc4c(c3)OCCO4)nn2)cc1	SMARCA2 activ 8.6
Cc1cccc(Cn2cc(CN3CC(N(C)CCOC(=O)c4cc(C)cc(C)c4)CS3(=O)=O)nn2)c1 (stereo not drawn)	none (no result: NR2E3 ag-1, NR2E3 ag-2, DAX1 inh-1, JMJD2C inh)
CC(C)(C)c1ccc(-c2noc(-c3ccno3)n2)cc1	DAX1 inh-1 8.3
C/C(N)=C(/C#N)C(=O)CSc1nnc(-c2ccccc2Br)o1	DAX1 inh-2 3.8
C[C@H](O)[C@@H]1CN2CCc3c([nH]c4cccc(-c5ccccc5)c34)[C@@H]2C[C@@H]1N(C)C(=O)c1ccco1	none (no result: NR2E3 ag-1, NR2E3 ag-2, DAX1 inh-1, JMJD2C inh)
O=C(c1ccccc1)N(CCCn1ccnc1)C(c1ccccc1)c1nc2ccccc2[nH]1 (stereo not drawn)	DAX1 inh-2 3.6 (no result: NR2E3 ag-2, DAX1 inh-1, JMJD2C inh)
CN(C1CCCCC1)S(=O)(=O)c1ccc(S(=O)(=O)N2CCN(CCC#N)CC2)cc1	DAX1 inh-1 5.7
COC(C(=O)Nc1ccc(F)cc1F)c1ccccc1 (stereo not drawn)	DAX1 inh-1 4.2
Clc1ccc(OCCn2ccnc2)c(Br)c1	none
CCn1c(SCC(=O)N2CCCC2=O)nnc1-c1cccs1	none
COc1cc(C)nc(Oc2ccc(OCc3ccccc3)nn2)n1	none
Cc1nc2c(-c3ccc(F)cc3)cnn2c(N)c1-c1ccc(F)cc1	DAX1 inh-1 4.3
O=P1(O)Cc2ccccc2-c2ccccc21	none (no result: NR2E3 ag-2, JMJD2C inh)
